5 compounds from ChEMBL document CHEMBL1121495, “Anticandidal activity of pyrimidine-peptide conjugates” (J Med Chem, 1980) can be followed below.

Molecules are shown by their SMILES.

The assay has as its system Candida albicans. Briefly: Compound was evaluated for inhibition of transport of trimethionine in Candida albicans WD 18-4. The format is functional. Details: concentration or dose not given beside the values. The gist of the method:
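Initial uptake rate of radiolabeled (Met)3 into C. albicans WD 18-4 cells grown 6-8 h at 37 °C with aeration. Washed cells (1.4 mg dry wt/mL) preincubated 10 min at 37 °C, mixed with reaction mix of 2% glucose, citrate-phosphate buffer pH 3.5 (0.012 M) and (Met)3 6.06 x 10^-5 M. Samples filtered at intervals, washed, scintillation counted. Competitor included at 10-fold molar excess over (Met)3.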
As usually defined, the Inhibition is the change of the read-out against control, counted positive when it falls. `COC(=O)[C@H](CCSC)NC(=O)[C@H](CCSC)NC(=O)c1cc(O)nc(O)n1`: the Inhibition is reported as 0%.
As for `O=C(O)CNC(=O)CNC(=O)c1cc(O)nc(O)n1`, the figure is 0%; as for `CC(C)C[C@H](NC(=O)c1nc(O)nc(O)c1F)C(=O)O`, 0%.
As for `CC(C)CC(NC(=O)C(CC(C)C)NC(=O)c1cc(O)nc(O)n1)C(=O)O` (stereo not given), the figure is 67%; as for `CC(C)C[C@H](NC(=O)[C@H](CC(C)C)NC(=O)c1nc(O)nc(O)c1F)C(=O)O`, 40%.
